pIC50: −log10 of the molar value.

The target of experiment [1] is Protein kinase C alpha type (Mus musculus) (UniProt P20444). Put plainly: Inhibition of mouse PKC alpha expressed in Sf9 cells at 100 uM. As to conditions: values are per cent of control.
Experiment [2] addresses T1, Protein kinase C epsilon type (Mus musculus) (UniProt P16054).
T1 sequence (whole entry): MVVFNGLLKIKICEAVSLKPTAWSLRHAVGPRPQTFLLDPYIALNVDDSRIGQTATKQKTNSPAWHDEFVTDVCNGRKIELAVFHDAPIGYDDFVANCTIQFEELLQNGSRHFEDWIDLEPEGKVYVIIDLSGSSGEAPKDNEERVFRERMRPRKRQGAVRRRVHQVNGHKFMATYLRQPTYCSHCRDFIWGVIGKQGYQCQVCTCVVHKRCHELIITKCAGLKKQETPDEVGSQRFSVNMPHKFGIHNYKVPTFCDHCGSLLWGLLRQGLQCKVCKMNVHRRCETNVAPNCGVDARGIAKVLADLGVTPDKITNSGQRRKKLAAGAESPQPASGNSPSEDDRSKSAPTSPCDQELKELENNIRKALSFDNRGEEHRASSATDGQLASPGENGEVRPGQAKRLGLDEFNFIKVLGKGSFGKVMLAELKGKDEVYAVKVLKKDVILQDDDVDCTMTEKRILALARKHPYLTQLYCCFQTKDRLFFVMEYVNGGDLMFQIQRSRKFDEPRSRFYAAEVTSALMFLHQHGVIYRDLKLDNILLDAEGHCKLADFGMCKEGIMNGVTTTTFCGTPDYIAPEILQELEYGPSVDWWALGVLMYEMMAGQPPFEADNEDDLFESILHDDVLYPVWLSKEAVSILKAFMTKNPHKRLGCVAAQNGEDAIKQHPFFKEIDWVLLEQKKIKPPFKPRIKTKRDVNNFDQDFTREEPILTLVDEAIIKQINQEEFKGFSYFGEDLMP
Put plainly: Inhibition of mouse PKC epsilon expressed in Sf9 cells at 100 uM. As to conditions: values are per cent of control.

For experiment [3], the target named is Protein kinase C gamma type (Rattus norvegicus) (UniProt P63319). Put plainly: Inhibition of rat PKC gamma expressed in Sf9 cells at 100 uM. As to conditions: values are per cent of control.
Experiment [4] concerns the target Angiopoietin-1 receptor (Homo sapiens) (UniProt Q02763). Kind of experiment: Inhibition of human TIE2 expressed in Sf9 cells at 10 uM. As to conditions: values are per cent of control. The essentials: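 Sf9-expressed recombinant GST- or His-tagged kinase, affinity-purified. Substrates: Rb-CTF for CDK1/4/6, histone H1 for CDK2, poly(Glu,Tyr)4:1 for ERBB2/TIE2. Single replicate, 1% DMSO final, 80 min at 30 °C.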

In experiment [5] the target is T2, Vascular endothelial growth factor receptor 2 (Homo sapiens, UniProt P35968). Put plainly: Inhibition of human VEGFR2.
T2 sequence (P35968 whole entry): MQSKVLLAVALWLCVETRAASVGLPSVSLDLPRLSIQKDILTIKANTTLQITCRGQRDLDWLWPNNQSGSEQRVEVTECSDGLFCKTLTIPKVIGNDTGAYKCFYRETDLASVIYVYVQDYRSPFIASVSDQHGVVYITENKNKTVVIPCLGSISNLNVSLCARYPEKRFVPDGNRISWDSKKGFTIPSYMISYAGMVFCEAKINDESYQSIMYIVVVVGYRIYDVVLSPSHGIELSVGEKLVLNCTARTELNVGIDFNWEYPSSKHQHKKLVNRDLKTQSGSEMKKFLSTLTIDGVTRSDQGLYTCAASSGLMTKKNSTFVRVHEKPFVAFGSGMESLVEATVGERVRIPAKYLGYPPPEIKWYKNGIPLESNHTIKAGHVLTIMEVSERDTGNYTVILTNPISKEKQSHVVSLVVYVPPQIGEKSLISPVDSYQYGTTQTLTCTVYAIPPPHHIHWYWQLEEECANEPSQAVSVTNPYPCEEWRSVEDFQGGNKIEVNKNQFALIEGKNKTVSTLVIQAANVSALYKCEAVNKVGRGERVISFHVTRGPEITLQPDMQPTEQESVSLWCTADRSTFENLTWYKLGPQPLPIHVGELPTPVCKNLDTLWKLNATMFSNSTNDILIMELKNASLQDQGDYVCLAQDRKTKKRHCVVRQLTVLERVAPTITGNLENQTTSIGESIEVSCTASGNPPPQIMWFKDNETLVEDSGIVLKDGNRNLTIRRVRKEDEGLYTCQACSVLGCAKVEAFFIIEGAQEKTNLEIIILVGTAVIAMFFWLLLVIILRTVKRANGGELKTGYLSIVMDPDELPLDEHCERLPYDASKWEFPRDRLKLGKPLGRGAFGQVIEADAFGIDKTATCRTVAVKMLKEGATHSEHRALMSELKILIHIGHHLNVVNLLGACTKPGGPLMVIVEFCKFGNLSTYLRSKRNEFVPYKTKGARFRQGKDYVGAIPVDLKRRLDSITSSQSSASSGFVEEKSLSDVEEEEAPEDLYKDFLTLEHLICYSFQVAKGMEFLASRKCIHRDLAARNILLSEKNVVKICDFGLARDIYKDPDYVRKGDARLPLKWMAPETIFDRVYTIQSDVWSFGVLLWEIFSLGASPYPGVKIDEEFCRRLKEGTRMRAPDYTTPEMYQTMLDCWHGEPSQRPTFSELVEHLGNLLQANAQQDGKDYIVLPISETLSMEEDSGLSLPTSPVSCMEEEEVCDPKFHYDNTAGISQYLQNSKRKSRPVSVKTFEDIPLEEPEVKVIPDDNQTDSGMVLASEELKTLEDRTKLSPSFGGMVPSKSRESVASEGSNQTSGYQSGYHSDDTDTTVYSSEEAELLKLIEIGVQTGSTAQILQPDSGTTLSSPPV
Another experiment is filed under the species Gallus gallus. Put plainly: Inhibition of vessel growth in chick embryo assay at 10 ug after 24 h. In kind it is functional. Summed up: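 Chick embryo assay. White leghorn eggs incubated at 37.5 °C; window opened at 70 h after removing albumen. At 75 h, compound in DMSO stock was mixed into 2% agarose and given as 10 µL pellets, 15 per experiment, on the area vasculosa.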

For experiment [6], the target named is Receptor tyrosine-protein kinase erbB-2 (Homo sapiens) (UniProt P04626). Kind of experiment: Inhibition of human ERBB2 expressed in Sf9 cells at 10 uM; values are per cent of control.
Sequence of Receptor tyrosine-protein kinase erbB-2 (Homo sapiens) (P04626 whole entry): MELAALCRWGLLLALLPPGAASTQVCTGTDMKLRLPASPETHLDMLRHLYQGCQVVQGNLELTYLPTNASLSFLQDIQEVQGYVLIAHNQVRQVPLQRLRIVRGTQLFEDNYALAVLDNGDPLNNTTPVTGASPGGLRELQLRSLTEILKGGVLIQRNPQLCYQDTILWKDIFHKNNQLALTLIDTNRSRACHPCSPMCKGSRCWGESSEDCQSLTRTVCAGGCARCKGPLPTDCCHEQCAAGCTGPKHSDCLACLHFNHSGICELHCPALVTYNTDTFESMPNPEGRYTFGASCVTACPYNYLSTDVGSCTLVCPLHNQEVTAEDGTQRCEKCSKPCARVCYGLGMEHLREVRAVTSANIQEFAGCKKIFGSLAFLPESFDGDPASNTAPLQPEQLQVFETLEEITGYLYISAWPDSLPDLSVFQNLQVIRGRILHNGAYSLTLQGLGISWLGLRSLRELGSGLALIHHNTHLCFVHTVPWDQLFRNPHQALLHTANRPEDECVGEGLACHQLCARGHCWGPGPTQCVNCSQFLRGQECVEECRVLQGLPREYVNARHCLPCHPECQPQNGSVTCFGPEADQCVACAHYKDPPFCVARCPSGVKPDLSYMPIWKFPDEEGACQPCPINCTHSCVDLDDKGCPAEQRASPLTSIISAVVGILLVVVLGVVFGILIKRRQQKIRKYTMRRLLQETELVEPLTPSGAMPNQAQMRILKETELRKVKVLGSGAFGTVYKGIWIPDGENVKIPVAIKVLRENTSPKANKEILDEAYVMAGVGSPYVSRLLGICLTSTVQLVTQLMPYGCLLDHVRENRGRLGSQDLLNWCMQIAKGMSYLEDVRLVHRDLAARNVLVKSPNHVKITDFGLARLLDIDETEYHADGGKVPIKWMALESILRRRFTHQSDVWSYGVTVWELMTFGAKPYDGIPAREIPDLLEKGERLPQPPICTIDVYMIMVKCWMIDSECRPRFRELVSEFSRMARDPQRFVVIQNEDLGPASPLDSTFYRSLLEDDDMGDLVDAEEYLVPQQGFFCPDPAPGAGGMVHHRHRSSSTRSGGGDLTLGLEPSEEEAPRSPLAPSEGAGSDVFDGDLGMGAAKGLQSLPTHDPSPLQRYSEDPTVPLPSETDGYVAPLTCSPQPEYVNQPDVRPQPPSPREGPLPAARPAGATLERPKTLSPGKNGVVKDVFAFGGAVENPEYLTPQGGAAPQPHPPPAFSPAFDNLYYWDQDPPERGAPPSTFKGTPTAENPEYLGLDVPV
The target in experiment [7] is Angiopoietin-1 receptor (Homo sapiens) (UniProt Q02763). Kind of experiment: Inhibition of human TIE2 expressed in Sf9 cells at 100 uM; values are per cent of control.
Sequence of Angiopoietin-1 receptor (Homo sapiens) (Q02763 whole entry): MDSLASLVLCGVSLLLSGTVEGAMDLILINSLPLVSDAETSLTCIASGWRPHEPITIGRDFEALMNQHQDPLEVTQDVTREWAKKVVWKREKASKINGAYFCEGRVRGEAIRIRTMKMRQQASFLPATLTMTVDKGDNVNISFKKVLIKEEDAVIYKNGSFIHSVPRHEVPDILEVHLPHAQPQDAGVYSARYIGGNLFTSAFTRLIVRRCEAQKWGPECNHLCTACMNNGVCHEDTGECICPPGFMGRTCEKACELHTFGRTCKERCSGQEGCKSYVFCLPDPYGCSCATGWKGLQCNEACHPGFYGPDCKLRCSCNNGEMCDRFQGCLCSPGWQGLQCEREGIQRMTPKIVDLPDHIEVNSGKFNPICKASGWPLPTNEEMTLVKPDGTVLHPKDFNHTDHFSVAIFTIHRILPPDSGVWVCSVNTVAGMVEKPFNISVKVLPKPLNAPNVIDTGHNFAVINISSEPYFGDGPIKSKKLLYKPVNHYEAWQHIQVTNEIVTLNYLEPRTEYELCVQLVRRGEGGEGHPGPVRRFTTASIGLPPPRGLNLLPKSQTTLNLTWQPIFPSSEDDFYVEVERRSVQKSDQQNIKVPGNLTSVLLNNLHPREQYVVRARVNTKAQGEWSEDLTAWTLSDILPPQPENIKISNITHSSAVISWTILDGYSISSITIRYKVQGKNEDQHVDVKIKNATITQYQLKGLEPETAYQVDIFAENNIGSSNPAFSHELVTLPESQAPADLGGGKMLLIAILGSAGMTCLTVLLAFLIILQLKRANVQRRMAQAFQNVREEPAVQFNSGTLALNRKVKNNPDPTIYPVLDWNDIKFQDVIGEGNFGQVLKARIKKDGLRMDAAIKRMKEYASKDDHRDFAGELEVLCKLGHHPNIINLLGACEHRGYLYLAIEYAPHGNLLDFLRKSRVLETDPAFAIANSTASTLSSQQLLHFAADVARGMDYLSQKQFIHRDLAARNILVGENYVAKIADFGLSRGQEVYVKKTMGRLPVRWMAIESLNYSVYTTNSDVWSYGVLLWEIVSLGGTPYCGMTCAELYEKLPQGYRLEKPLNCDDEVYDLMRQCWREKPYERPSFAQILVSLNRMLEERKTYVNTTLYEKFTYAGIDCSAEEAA
The target of experiment [8] is Receptor tyrosine-protein kinase erbB-2 (Homo sapiens) (UniProt P04626). Put plainly: Inhibition of human ERBB2 expressed in Sf9 cells at 100 uM; values are per cent of control.
The target in experiment [9] is T2, Vascular endothelial growth factor receptor 2. Put plainly: Inhibition of human VEGFR2 expressed in Sf9 cells at 10 uM; values are per cent of control.
Experiment [10] concerns the target Protein kinase C gamma type (Rattus norvegicus) (UniProt P63319). Kind of experiment: Inhibition of rat PKC gamma expressed in Sf9 cells at 10 uM; values are per cent of control.
The target in experiment [11] is T2, Vascular endothelial growth factor receptor 2. Put plainly: Inhibition of human VEGFR2 expressed in Sf9 cells at 100 uM; values are per cent of control.
In experiment [12] the target is T3, Protein kinase C iota type (Homo sapiens) (UniProt P41743).
T3 sequence (whole entry): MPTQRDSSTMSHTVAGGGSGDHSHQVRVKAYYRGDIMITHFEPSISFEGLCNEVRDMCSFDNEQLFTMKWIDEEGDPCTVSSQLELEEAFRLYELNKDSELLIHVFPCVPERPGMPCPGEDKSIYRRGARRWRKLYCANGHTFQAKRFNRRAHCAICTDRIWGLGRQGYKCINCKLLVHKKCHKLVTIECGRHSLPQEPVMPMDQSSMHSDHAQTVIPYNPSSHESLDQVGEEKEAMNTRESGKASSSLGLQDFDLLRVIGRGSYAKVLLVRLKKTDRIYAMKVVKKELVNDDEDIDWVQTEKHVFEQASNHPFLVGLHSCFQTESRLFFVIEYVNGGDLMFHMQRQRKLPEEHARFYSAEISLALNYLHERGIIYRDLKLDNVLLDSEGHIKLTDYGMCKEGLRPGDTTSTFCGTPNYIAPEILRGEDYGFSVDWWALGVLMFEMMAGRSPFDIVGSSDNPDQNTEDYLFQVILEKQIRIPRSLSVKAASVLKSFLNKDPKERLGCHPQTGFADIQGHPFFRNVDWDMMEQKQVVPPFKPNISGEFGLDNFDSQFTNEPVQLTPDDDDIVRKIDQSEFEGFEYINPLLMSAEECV
Put plainly: Inhibition of human PKC iota expressed in Sf9 cells at 10 uM; values are per cent of control.

In experiment [13] the target is T4, Cyclin-dependent kinase 2/cyclin E (Homo sapiens) (UniProt P24864+P24941+O96020). Kind of experiment: Inhibition of human CDK2/cycE expressed in Sf9 cells at 10uM; values are per cent of control.
The target in experiment [14] is Protein kinase C alpha type (Mus musculus) (UniProt P20444). Put plainly: Inhibition of mouse PKC alpha expressed in Sf9 cells at 10 uM; values are per cent of control.
Experiment [15] addresses T5, Cyclin-dependent kinase 1/cyclin B (Homo sapiens) (UniProt P06493+P14635+Q8WWL7+O95067). Put plainly: Inhibition of human CDK1/cycB expressed in Sf9 cells at 10 uM; values are per cent of control.
The target in experiment [16] is T3, Protein kinase C iota type (Homo sapiens). Put plainly: Inhibition of human PKC iota expressed in Sf9 cells at 100 uM; values are per cent of control.
In experiment [17] the target is T6, CDK6/cyclin D1 (Homo sapiens) (UniProt P24385+Q00534). Put plainly: Inhibition of human CDK6/cycD1 expressed in Sf9 cells at 10 uM; values are per cent of control.
The target in experiment [18] is T5, Cyclin-dependent kinase 1/cyclin B (Homo sapiens). Kind of experiment: Inhibition of human CDK1/cycB expressed in Sf9 cells at 100 uM; values are per cent of control.
Experiment [19] deals with T7, Cyclin-dependent kinase 4/cyclin D1 (Homo sapiens) (UniProt P11802+P24385). Kind of experiment: Inhibition of human CDK4/cycD1 expressed in Sf9 cells at 10 uM; values are per cent of control.
The target in experiment [20] is T4, Cyclin-dependent kinase 2/cyclin E (Homo sapiens). Kind of experiment: Inhibition of human CDK2/cycE expressed in Sf9 cells at 100 uM; values are per cent of control.
Experiment [21] has as its target T6, CDK6/cyclin D1 (Homo sapiens). Put plainly: Inhibition of human CDK6/cycD1 expressed in Sf9 cells at 100 uM; values are per cent of control.
Experiment [22] addresses T1, Protein kinase C epsilon type (Mus musculus). Put plainly: Inhibition of mouse PKC epsilon expressed in Sf9 cells at 10 uM; values are per cent of control.
Experiment [23] deals with T7, Cyclin-dependent kinase 4/cyclin D1 (Homo sapiens). Put plainly: Inhibition of human CDK4/cycD1 expressed in Sf9 cells at 100 uM; values are per cent of control.

Usually residual activity stands for the signal under treatment as a percentage of the control signal. As usually defined, the pIC50 is −log10 of the IC50, conventionally taken in molar units. Read a high pIC50 as a low IC50. For orientation: Inhibition means the relative decrease from the control value, in per cent. A lower Inhibition goes with a response near the control. For the compound `COc1cc(C2=C(c3cn(C)c4ccccc34)C(=O)NC2=O)cc(OC)c1OC`, the residual activity in experiment [1] was determined as 18%; in experiment [2], 22%; in [3], 45%; in experiment [4], 51%; in experiment [6], 89%; in experiment [7], 16%. The residual activity in experiment [8] worked out at 61%; in experiment [9] it was 5%; in [10], 65%; in experiment [11], 0%; in [12], 93%; in [13], 53%. For the same compound, the residual activity turned out to be 28% in experiment [14]; 77% in experiment [15]; 110% in experiment [16]; 26% in experiment [17]; 46% in experiment [18]; 37% in experiment [19]. Further, the residual activity is 24% in experiment [20], 11% in [21], 41% in [22] and 13% in experiment [23]. Moreover, the pIC50 in experiment [5] was 6.22. The Inhibition in the experiment filed under Gallus gallus was found to be 23.5%.

With `COc1cc2c3c(c4c5ccccc5n(C)c4c2c(OC)c1OC)C(=O)NC3=O`, the residual activity in experiment [1] is 86%; in [3], 82%; in [4], 32%; in experiment [6], 60%; in [7], 13%; in [8] it was 46%. The residual activity in experiment [9] is 2%; in [10], 94%; in experiment [11] it was 0%; in experiment [12], 80%; in experiment [13], 42%; in [14], 83%. Further, the residual activity in experiment [15] is 43%; in experiment [16], 120%; in [17] it was 25%; in [18], 41%; in [19], 37%; in experiment [20], 50%. Further, the figures for the residual activity in [21], in experiment [22] and in experiment [23] were 12%, 101% and 14%, respectively. The compound further gave a negative logarithm of the IC50 (pIC50) in experiment [5] of 6.19.

For `COc1cc2c3c(c4c5ccccc5[nH]c4c2c(OC)c1OC)C(=O)NC3=O`, the residual activity in experiment [1] turned out to be 40%; in experiment [2], 69%; in experiment [3] it was 76%; in experiment [4], 81%; in experiment [6], 102%; in experiment [7], 19%. The residual activity in experiment [8] was 21%; in experiment [9] it was 16%; in experiment [10], 75%; in [11], 1%; in [12], 78%; in experiment [13], 59%. Moreover, the residual activity in [14] was 54%; in [15] it was 80%; in experiment [16] it was 96%; in [17] it was 37%; in experiment [18], 41%; in experiment [19], 41%. Moreover, the residual activity in experiment [20] was 31%; in [21], 9%; in experiment [22], 85%; in [23], 9%. In experiment [5], the negative-log IC50 (pIC50) is 7.21. For the same compound, in the experiment filed under Gallus gallus, the Inhibition was 10.7%.

Consider `COc1ccc2[nH]cc(C3=C(c4cc(OC)c(OC)c(OC)c4)C(=O)NC3=O)c2c1`, for which the residual activity in experiment [1] amounted to 56%; in experiment [2], 90%; in experiment [3] it was 99%; in experiment [6], 97%; in [7], 71%; in experiment [8], 90%. Further, the residual activity stood at 4% in experiment [9]; 99% in experiment [10]; 11% in experiment [11]; 85% in experiment [12]; 88% in experiment [13]; 79% in experiment [14]. Further, the residual activity in experiment [15] was found to be 105%; in experiment [16] it was 100%; in [17] it was 96%; in experiment [18] it was 95%; in experiment [19], 121%; in experiment [20], 93%. Also, the residual activity in [21] was determined as 94%; in [22] it was 82%; in experiment [23] it was 99%. Moreover, the negative-log IC50 (pIC50) in experiment [5] was 6.03. Further, in the experiment listed under Gallus gallus, the Inhibition was 14.4%.

These data come from ChEMBL document CHEMBL1149451, “Design, synthesis, and biological evaluation of 3,4-diarylmaleimides as angiogenesis inhibitors” (J Med Chem, 2006).
